The values below come from ChEMBL document CHEMBL4622842, “Optimization and biological evaluation of imidazopyridine derivatives as a novel scaffold for γ-secretase modulators with oral efficacy against cognitive deficits in Alzheimer's disease model mice” (Bioorg Med Chem, 2020).

In one data set the target is Gamma-secretase. As to the kind of experiment: Inhibition of gamma-secretase in human SK-N-BE cells assessed as decrease in amyloid beta 42 production treated for 6 hrs by ELISA. Format: cell-based. The procedure, abridged:
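SK-N-BE(2) human neuroblastoma cells grown in RPMI1640 with 10% FBS and penicillin/streptomycin, plated in 96-well plates overnight, then exposed to a range of drug concentrations in 0.5% DMSO for 6 h. Medium Aβ1-42 was measured by sandwich ELISA (44A3 capture, biotin-82E1 detection, streptavidin-HRP, TMB). Total Aβ was measured by ELISA kit. Mean of two wells.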
A general note: In an ELISA, binding on a coated surface is turned into a signal by an enzyme label.

Data set [1] concerns Rattus norvegicus. As to the kind of experiment: Reduction in amyloid beta 42 production in Sprague-Dawley rat plasma at 30 mg/kg, po measured after 3 to 4 hrs by ELISA relative to control. Format: functional. The procedure, abridged: (§1)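 Nonfasted 6-week-old male SD rats (n = 4 or 5) given a single oral dose of 10 or 30 mg/kg in 0.5% (w/v) methylcellulose. Blood and brain were taken under isoflurane 3 h post-dose (4 h for some entries). Hippocampus was sonicated in 10 volumes of TBS pH 7.4 with protease inhibitors and spun at 100,000g, 4 °C, 1 h. Aβx-42 in supernatant and plasma measured by ELISA; Student's t-test vs vehicle.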

Data set [2] deals with Rattus norvegicus. As to the kind of experiment: Reduction in amyloid beta 42 production in Sprague-Dawley rat brain at 30 mg/kg, po measured after 3 to 4 hrs by ELISA relative to control. Format: functional. The procedure, abridged: as §1
The nature of data set [3]: Intrinsic clearance in rat liver microsomes at 0.2 uM incubated upto 45 mins by LC/MS-MS analysis. The conditions noted are these: liver microsomes. It is filed as ADME, Microsome. The procedure, abridged:
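Test compound at 0.2 μM incubated at 37 °C with pooled rat or mouse liver microsomes (0.2 mg protein/mL), 1 mM NADPH and 0.1 mM EDTA in 100 mM Na+-K+ phosphate, pH 7.4. Samples taken at 0, 15, 30 and 45 min; compound/internal-standard peak areas measured by LC-MS/MS to calculate CLint (mL/min/kg). Mean of duplicate experiments.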

Data set [4] can be described thus: Drug concentration in brain of Sprague-Dawley rat at 30 mg/kg, po measured after 3 hrs by LC/MS-MS analysis. It is filed as ADME, organism-based. The following applies: in vivo. The procedure, abridged: (§2)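 Nonfasted 6-week-old male SD rats (n = 2 or 3) received a single oral dose of 10 or 30 mg/kg as a suspension in 0.5% (w/v) methylcellulose. Plasma and brain were sampled 3 h post-dose, proteins were precipitated with acetonitrile, and drug was quantified by LC-MS/MS. Values are the mean of two or three rats. The brain/plasma ratio was taken from these concentrations.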

Data set [5] in a line: Ratio of drug concentration in plasma of Sprague-Dawley rat at 30 mg/kg, po to IC50 of gamma-secretase in human SK-N-BE cells. It is filed as ADME, organism-based. The following applies: in vivo.
The nature of data set [6]: Ratio of drug concentration in brain to blood of Sprague-Dawley rat at 30 mg/kg, po measured after 3 hrs by LC/MS-MS analysis. Format: ADME, organism-based. The conditions noted are these: brain and blood. The procedure, abridged: as §2
Data set [7] can be described thus: Drug concentration in plasma of Sprague-Dawley rat at 30 mg/kg, po measured after 3 hrs by LC/MS-MS analysis. It is filed as ADME, organism-based. The procedure, abridged:
as §2

Data set [8] can be described thus: Ratio of drug concentration in brain of Sprague-Dawley rat at 30 mg/kg, po to IC50 of gamma-secretase in human SK-N-BE cells. Format: ADME, organism-based. The following applies: in vivo.

For the molecule `CCn1[nH]c2cc(-c3c(C)nc4c(OCc5ccc(-c6ccc(F)cc6)cc5)cccn34)ccc2c1=O`, on Gamma-secretase, the IC50 (in general, the concentration that gives 50% inhibition) worked out at 390 nM.
Consider `CCn1sc2cc(-c3c(C)nc4c(OCc5ccc(-c6ccc(F)cc6)cc5)cccn34)ccc2c1=O`, for which the concentration for half-maximal inhibition (IC50) on Gamma-secretase is over 2000 nM.
Consider `CCNC(=O)c1ccc(-c2c(C)nc3c(OCc4ccc(-c5ccc(F)cc5)cc4)cccn23)cn1`, for which the inhibition in vivo – broadly, the share of the control response that was lost under treatment – at 30 mg/kg is 43% in the data set on Rattus norvegicus [1] and 22% in the data set on Rattus norvegicus [2]. Also, the half-inhibitory concentration (IC50) on Gamma-secretase worked out at 75 nM. Further, the CLint scaled at 0.2 µM in [3] turned out to be 221 mL/min/kg.
As to `CCNC(=O)c1ccc(-c2c(C)nc3c(OCc4ccc(-c5ccccc5F)cc4)cccn23)cn1`, on Gamma-secretase, the IC50 came to 220 nM. For the same molecule, the CLint scaled at 0.2 µM in data set [3] was over 1000 mL/min/kg.
Consider `Cc1nc2c(OCc3ccc(-c4ccc(F)cc4)cc3)cccn2c1-c1ccc2c(=O)n(C)oc2c1.Cl`, for which the inhibition in vivo at 30 mg/kg is 81% in the data set on Rattus norvegicus [1] and 29% with Rattus norvegicus [2]. The same molecule returned a Ct in data set [4] of 5.6 nmol/g. Besides, the results for the Ratio in [5] and in data set [8] were 304 and 81, respectively. In addition, the IC50 on Gamma-secretase is 69 nM. The CLint scaled at 0.2 µM in [3] came out at 167 mL/min/kg. In addition, the Kp (commonly the ratio of the level in a tissue or fluid to that in plasma or blood) at 3 h in [6] was found to be 0.27. The molecule further showed a concentration at 3 h in data set [7] of 21 µM.
Take `CCNC(=O)c1ccc(-c2c(C)nc3c(OCc4ccc(-c5cccc(F)c5)cc4)cccn23)cn1`: the inhibition in vivo at 30 mg/kg was 42% with Rattus norvegicus [1] and 22% in the data set with Rattus norvegicus [2]. Moreover, the IC50 on Gamma-secretase amounted to 99 nM. Further, the CLint scaled at 0.2 µM in [3] stood at 307 mL/min/kg.
`CNC(=O)c1ccc(-c2c(C)nc3c(OCc4ccc(-c5ccc(F)cc5)cc4)cccn23)cn1.Cl`: the inhibition in vivo at 30 mg/kg in the data set with Rattus norvegicus [1] was determined as 68%; with Rattus norvegicus [2], 40%. This molecule gave a Ct in [4] of 7.1 nmol/g. The Ratio amounted to 446 in [5] and 193 in data set [8]. The IC50 at Gamma-secretase is 37 nM. In addition, the CLint scaled at 0.2 µM in data set [3] was determined as 147 mL/min/kg. Further, the partition ratio (Kp) at 3 h in [6] was found to be 0.44. In data set [7], the concentration at 3 h stood at 17 µM.
